Converted amounts (≈) assume the structure as drawn.
How the values were obtained:
Pseudomonas aeruginosa [1] = test: Antibacterial activity against Pseudomonas aeruginosa NCTC 13437 assessed as bacterial growth inhibition incubated for overnight by microbroth dilution method; format: functional
Procedure, shortened: (§1)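 Broth microdilution in Tryptic Soy Broth. DMSO stocks were diluted in TSB as 2-fold series. Overnight TSB cultures were back-diluted to OD 0.01 and mixed 1:1 with compound. Incubation was overnight at 37 °C. MIC was the lowest concentration without visible growth (<0.1 OD600). DMSO vehicle was checked at equivalent concentrations.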

Staphylococcus aureus [2] = test: Antibacterial activity against methicillin sensitive Staphylococcus aureus ATCC 9144 assessed as bacterial growth inhibition incubated for overnight by microbroth dilution method; format: functional
Procedure, shortened: (§2)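 Microbroth dilution in Tryptic Soy Broth. DMSO stocks were diluted in TSB as 2-fold series. Overnight TSB cultures were back-diluted to OD 0.01 and mixed 1:1 with compound. Incubation was overnight at 37 °C. MIC is the lowest concentration with no visible growth (<0.1 OD600). DMSO at equivalent concentrations was checked.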

Staphylococcus aureus [3] = test: Antibacterial activity against methicillin resistant Staphylococcus aureus NCTC 13616 assessed as bacterial growth inhibition incubated for overnight by microbroth dilution method; format: functional; procedure, shortened: as §2
Staphylococcus aureus [4] = test: Antibacterial activity against methicillin resistant Staphylococcus aureus USA 300 assessed as bacterial growth inhibition incubated for overnight by microbroth dilution method; format: functional; procedure, shortened: as §2
Enterococcus faecalis [5] = test: Antibacterial activity against vancomycin resistant Enterococcus faecalis NCTC 12201 assessed as bacterial growth inhibition incubated for overnight by microbroth dilution method; format: functional; procedure, shortened: as §2
Enterococcus faecium = test: Antibacterial activity against vancomycin resistant Enterococcus faecium NCTC 12204 assessed as bacterial growth inhibition incubated for overnight by microbroth dilution method; format: functional; procedure, shortened: as §2
Acinetobacter baumannii [6] = test: Antibacterial activity against Acinetobacter baumannii AYE assessed as bacterial growth inhibition incubated for overnight by microbroth dilution method; format: functional; procedure, shortened: as §1
Acinetobacter baumannii [7] = test: Antibacterial activity against Acinetobacter baumannii ATCC 17978 assessed as bacterial growth inhibition incubated for overnight by microbroth dilution method; format: functional; procedure, shortened: as §1
Pseudomonas aeruginosa [8] = test: Antibacterial activity against Pseudomonas aeruginosa PAO1 assessed as bacterial growth inhibition incubated for overnight by microbroth dilution method; format: functional; procedure, shortened: as §1
Escherichia coli [9] = test: Antibacterial activity against Escherichia coli NCTC 12923 assessed as bacterial growth inhibition incubated for overnight by microbroth dilution method; format: functional; procedure, shortened: as §1
Staphylococcus aureus [10] = test: Antibacterial activity against methicillin sensitive Staphylococcus aureus 1199B assessed as bacterial growth inhibition incubated for overnight by microbroth dilution method; format: functional; procedure, shortened: as §2
Klebsiella pneumoniae [11] = test: Antibacterial activity against Klebsiella pneumoniae M6 assessed as bacterial growth inhibition incubated for overnight by microbroth dilution method
Klebsiella pneumoniae [12] = test: Antibacterial activity against ESBL Klebsiella pneumoniae NCTC 13368 assessed as bacterial growth inhibition incubated for overnight by microbroth dilution method
Enterococcus faecalis [13] = test: Antibacterial activity against vancomycin sensitive Enterococcus faecalis NCTC 775 assessed as bacterial growth inhibition incubated for overnight by microbroth dilution method
Klebsiella pneumoniae [14] = test: Synergistic antibacterial activity against Klebsiella pneumoniae NCTC 13368 assessed as rifampicin MIC at <=0.25 times MIC incubated for overnight by microbroth dilution checkerboard assay; format: functional
Procedure, shortened: (§3)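 Checkerboard microdilution under MIC conditions (TSB, overnight, 37 °C). Two-fold series of each agent were combined on one plate before bacteria were added, and single-agent MICs were measured on the same plate. FIC = sum of combination MIC/alone MIC for each agent, taken from the most synergistic well. Three independent repeats, mean ± SD. ≤0.5 was taken as strong synergy and 0.5–<1 as weak.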

Klebsiella pneumoniae [15] = test: Synergistic antibacterial activity against […] Klebsiella pneumoniae M6 assessed as rifampicin MIC at <=0.25 times MIC incubated for overnight by microbroth dilution checkerboard assay; format: functional
Procedure, shortened: (§4)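 Checkerboard run under the MIC conditions (TSB, overnight, 37 °C). Antibiotic and lipoguanidine 2-fold series were combined on one plate before bacteria were added. Growth/no-growth was scored as for the MIC (<0.1 OD600). Single-agent MICs were measured on the same plates. Three independent repeats were done.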

Acinetobacter baumannii [16] = test: Synergistic antibacterial activity against Acinetobacter baumannii AYE assessed as rifampicin MIC at <=0.25 times MIC incubated for overnight by microbroth dilution checkerboard assay; format: functional; procedure, shortened: as §3
Acinetobacter baumannii [17] = test: Synergistic antibacterial activity against Acinetobacter baumannii ATCC 17978 assessed as rifampicin MIC at <=0.25 times MIC incubated for overnight by microbroth dilution checkerboard assay; format: functional; procedure, shortened: as §3
Pseudomonas aeruginosa [18] = test: Synergistic antibacterial activity against Pseudomonas aeruginosa PAO1 assessed as rifampicin MIC at <=0.25 times MIC incubated for overnight by microbroth dilution checkerboard assay; format: functional
Procedure, shortened: (§5)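 Checkerboard microdilution in Tryptic Soy Broth, run like the MIC assay. Overnight TSB cultures were back-diluted to OD 0.01 and added 1:1 to the combined two-fold series of both agents, then incubated overnight at 37 °C. Growth/no-growth was called at <0.1 OD600. MICs alone were read on the same plates. FIC index came from the most synergistic well; three independent repeats, mean ± SD.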

Pseudomonas aeruginosa [19] = test: Synergistic antibacterial activity against Pseudomonas aeruginosa NCTC 13437 assessed as rifampicin MIC at <=0.25 times MIC incubated for overnight by microbroth dilution checkerboard assay; format: functional; procedure, shortened: as §5
Escherichia coli [20] = test: Synergistic antibacterial activity against Escherichia coli NCTC 12923 assessed as rifampicin MIC at <=0.25 times MIC incubated for overnight by microbroth dilution checkerboard assay; format: functional; procedure, shortened: as §3
Klebsiella pneumoniae [21] = test: Synergistic antibacterial activity against Klebsiella pneumoniae NCTC 13368 assessed as fold change in rifampicin MIC at <=0.25 times MIC incubated for overnight by microbroth dilution checkerboard assay relative to rifampicin alone; format: functional; procedure, shortened: as §4
Acinetobacter baumannii [22] = test: Synergistic antibacterial activity against Acinetobacter baumannii AYE assessed as fold change in rifampicin MIC at <=0.25 times MIC incubated for overnight by microbroth dilution checkerboard assay relative to rifampicin alone; format: functional; procedure, shortened: as §3
Acinetobacter baumannii [23] = test: Synergistic antibacterial activity against Acinetobacter baumannii ATCC 17978 assessed as fold change in rifampicin MIC at <=0.25 times MIC incubated for overnight by microbroth dilution checkerboard assay relative to rifampicin alone; format: functional; procedure, shortened: as §3
Pseudomonas aeruginosa [24] = test: Synergistic antibacterial activity against Pseudomonas aeruginosa PAO1 assessed as fold change in rifampicin MIC at <=0.25 times MIC incubated for overnight by microbroth dilution checkerboard assay relative to rifampicin alone; format: functional; procedure, shortened: as §5
Pseudomonas aeruginosa [25] = test: Synergistic antibacterial activity against Pseudomonas aeruginosa NCTC 13437 assessed as fold change in rifampicin MIC at <=0.25 times MIC incubated for overnight by microbroth dilution checkerboard assay relative to rifampicin alone; format: functional; procedure, shortened: as §5
Escherichia coli [26] = test: Synergistic antibacterial activity against Escherichia coli NCTC 12923 assessed as fold change in rifampicin MIC at <=0.25 times MIC incubated for overnight by microbroth dilution checkerboard assay relative to rifampicin alone; format: functional; procedure, shortened: as §3

Compound	MIC (Acinetobacter baumannii [6]) [µg/mL]	MIC (Acinetobacter baumannii [7]) [µg/mL]	MIC (Escherichia coli [9]) [µg/mL]	MIC (Klebsiella pneumoniae [12]) [µg/mL]	MIC (Klebsiella pneumoniae [14]) [µg/mL]	MIC (Klebsiella pneumoniae [15]) [µg/mL]	MIC (Acinetobacter baumannii [16]) [µg/mL]	MIC (Acinetobacter baumannii [17]) [µg/mL]	MIC (Pseudomonas aeruginosa [18]) [µg/mL]	MIC (Pseudomonas aeruginosa [19]) [µg/mL]	MIC (Escherichia coli [20]) [µg/mL]	fold change (FC) (Klebsiella pneumoniae [21])	fold change (FC) (Acinetobacter baumannii [22])	fold change (FC) (Acinetobacter baumannii [23])	fold change (FC) (Pseudomonas aeruginosa [24])	fold change (FC) (Pseudomonas aeruginosa [25])	fold change (FC) (Escherichia coli [26])	further results
CCCCCCCC/C=C\CCCCCCCCNC(=N)NCCCCCCCCN	32 (≈ 73.3 µM)	8 (≈ 18.3 µM)	16 (≈ 36.6 µM)	32 (≈ 73.3 µM)														MIC (Pseudomonas aeruginosa [1]): > 128 µg/mL; MIC (Staphylococcus aureus [2]): 4 µg/mL (≈ 9.16 µM); MIC (Staphylococcus aureus [3]): 4 µg/mL (≈ 9.16 µM); MIC (Staphylococcus aureus [4]): 2 µg/mL (≈ 4.58 µM); MIC (Enterococcus faecalis [5]): 2 µg/mL (≈ 4.58 µM); MIC (Enterococcus faecium): 4 µg/mL (≈ 9.16 µM); MIC (Pseudomonas aeruginosa [8]): > 128 µg/mL; MIC (Staphylococcus aureus [10]): 4 µg/mL (≈ 9.16 µM); MIC (Klebsiella pneumoniae [11]): > 128 µg/mL; MIC (Enterococcus faecalis [13]): 4 µg/mL (≈ 9.16 µM)
CCCCCCCCCCNC(=N)NCCCCCCCCCC	16 (≈ 47.1 µM)	32 (≈ 94.2 µM)	64 (≈ 188 µM)	16 (≈ 47.1 µM)	64	32	≤ 0.125	≤ 0.125	64	64	8	0	>=4	>=4	0	0	0	
CCCCCCCCCCNC(=N)NCCCCN(C)C					1	≤ 0.125	≤ 0.125	≤ 0.125	0.5	0.5	≤ 0.125	>=4	>=4	>=4	>=4	>=4	>=4	
CCCCCCCCCCNC(=N)NCCCC	16 (≈ 62.6 µM)	16 (≈ 62.6 µM)	16 (≈ 62.6 µM)	16 (≈ 62.6 µM)	≤ 0.125	≤ 0.125	≤ 0.125	≤ 0.125	16	16	≤ 0.125	>=4	>=4	>=4	0	0	>=4	
CCCCCCCCCCNC(=N)NCCCCN1CCCC1					0.5	≤ 0.125	≤ 0.125	≤ 0.125	0.5	2	≤ 0.125	>=4	>=4	>=4	>=4	>=4	>=4	
CO[C@@H]1[C@@H](OC(N)=O)[C@@H](O)[C@H](Oc2ccc3c(O)c(NC(=O)c4ccc(O)c(CC=C(C)C)c4)c(=O)oc3c2C)OC1(C)C [NOVOBIOCIN]	8 (≈ 13.1 µM)	8 (≈ 13.1 µM)	> 128	> 128														MIC (Pseudomonas aeruginosa [1]): > 128 µg/mL; MIC (Pseudomonas aeruginosa [8]): > 128 µg/mL; MIC (Klebsiella pneumoniae [11]): > 128 µg/mL
CCCCCCCCCCCC(=O)NCCCCN					128	32	32	4	64	32	32	0	0	0	0	0	0	
CCCCCCCC/C=C\CCCCCCCC(=O)NCCCCN					32	64	16	4	64	64	32	0	0	0	0	0	0	

— ChEMBL document CHEMBL5357066, “Development of Novel Membrane Disrupting Lipoguanidine Compounds Sensitizing Gram-Negative Bacteria to Antibiotics” (ACS Med Chem Lett, 2024)
